RBBP9 inh = inhibitors of human serine hydrolase RBBP9; recombinant RBBP9, FP-Rh probe fluorescence polarization; inhibition, % at 7.94 µM; 220,000 compounds, 0.2% hits; AID 1515;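 active = inhibition above the campaign mean of all tested compounds plus 3 SD, cut at about 14% in these data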
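System: RBBP9 protein / Quantity: 2.5 µM RBBP9 dispensing solution, before mixing / Also added: Serine-hydrolase probe FP-Rh, 375 nM pre-mixing / Dosing: 7.94 µM single dose, 0.794% DMSO / Timing: enzyme-compound preincubation 30 min, then probe labeling 45 min, 25 °C / Signal: FP readout at 525/598 nm / Controls: DMSO-treated enzyme wells and wells lacking RBBP9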
PABP1 MLLE inh = blocks PAM2 peptide binding to the PABP1 MLLE domain; P11940; GST-MLLE / FITC-PAM2 fluorescence polarization; inhibition, % at 20 µM; 360,000 compounds, 0.36% hits; in the data active = inhibition above about 35%, passing the limit was not always enough
Target sequence (P11940 whole entry, looked up, the tested form may be a part): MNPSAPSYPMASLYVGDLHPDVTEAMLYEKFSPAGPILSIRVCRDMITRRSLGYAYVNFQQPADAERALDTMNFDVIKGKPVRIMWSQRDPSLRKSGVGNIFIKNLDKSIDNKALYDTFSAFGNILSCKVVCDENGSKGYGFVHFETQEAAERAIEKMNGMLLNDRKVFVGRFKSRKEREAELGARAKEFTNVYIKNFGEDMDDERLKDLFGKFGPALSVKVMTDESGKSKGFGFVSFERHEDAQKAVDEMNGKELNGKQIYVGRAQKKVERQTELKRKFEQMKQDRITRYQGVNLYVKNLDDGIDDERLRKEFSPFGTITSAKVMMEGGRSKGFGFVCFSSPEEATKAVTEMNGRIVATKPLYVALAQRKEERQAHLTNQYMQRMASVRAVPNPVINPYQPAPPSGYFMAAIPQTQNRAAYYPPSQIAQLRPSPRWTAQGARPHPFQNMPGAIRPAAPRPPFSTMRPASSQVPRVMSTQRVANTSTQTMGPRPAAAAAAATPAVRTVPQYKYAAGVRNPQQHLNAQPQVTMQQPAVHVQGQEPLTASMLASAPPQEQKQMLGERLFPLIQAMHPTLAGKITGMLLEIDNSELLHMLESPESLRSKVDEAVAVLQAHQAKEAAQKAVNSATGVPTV
eIF4H FP inh = inhibitors of RNA binding by human eIF4H; Q15056; eIF4H fluorescence polarization binding assay; inhibition, % at 35 µM; 290,000 compounds, 0.94% hits;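 also: calls also rest on retests at 20 µM and on dose response follow-up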
PABP FP inh = PABP-poly(A) binding inhibition. P11940. PABP-poly(A) RNA binding, fluorescence polarization. calls only at 35 µM. 290,000 compounds, 1% hits. AID 2014;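 also: calls also rest on retests at 20 µM and on dose response follow-up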
TCR CD3 inh = blocks the human TCR-CD3 interaction; 360,000 compounds, 0.37% hits; inhibition, % at 9.4 µM; AID 651800; TAMRA-labeled TCR probe fluorescence, biochemical; in the data active = inhibition above about 19%;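 also: recombinant mutant TCR 2C K166C tagged with TAMRA read by polarization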
BSA TAMRA ctr = BSA probe counter-screen for TCR-CD3 inhibitors. shares compounds with TCR CD3 inh. TAMRA-labeled BSA probe fluorescence counterscreen. inhibition, % at 9.4 µM. 1,200 compounds, 10% hits; in the data active = inhibition above about 23%
TCR-CD3 conf = TCR-CD3 interaction inhibition, confirmation | 1,200 compounds, 48% hits | AID 652036 | shares compounds with TCR CD3 inh | inhibition, % at 9.4 µM | TAMRA-labeled TCR probe fluorescence binding assay; in the data active = inhibition above about 19%
A number is an active result. Compounds with a hit are over-represented: about 1.6% of the library has one in this group of screens. Unless noted, no rule for the calls is given here.

What do the screens show for `Cc1nn(-c2ccccc2)nc1C(=O)Nc1ccccc1C(=O)NCC1CC1`?
TCR CD3 inh: inactive

How did Cc1ccc(NC(=S)N(CCCN2CCN(C)CC2)Cc2cccs2)cc1 do in these assays?
RBBP9 inh: inactive; PABP1 MLLE inh: inactive; eIF4H FP inh: inactive; PABP FP inh: inactive; TCR CD3 inh: inactive

What do the screens show for `CCOC(=O)c1ccc(NC(=O)CCS(=O)(=O)c2ccc(Br)s2)cc1`?
RBBP9 inh: inactive; PABP1 MLLE inh: inactive; eIF4H FP inh: inactive; PABP FP inh: inactive; TCR CD3 inh: inactive

Results for Nc1ncnc2c1CN(Cc1ccccc1)CC2 ?
PABP1 MLLE inh: inactive; TCR CD3 inh: 76.5; BSA TAMRA ctr: inactive; TCR-CD3 conf: inactive

Results for O=C(O)CCNc1ccc(NCCC(=O)O)c2c1C(=O)c1ccccc1C2=O ?
PABP1 MLLE inh: inactive; eIF4H FP inh: inconclusive; PABP FP inh: inconclusive; TCR CD3 inh: 28.0; BSA TAMRA ctr: inactive; TCR-CD3 conf: 41.5

Results for COC(=O)[C@]12C[C@H](CC(=O)NCC34CC5CC(CC(C5)C3)C4)C(=O)N(Cc3ccc4c(c3)OCO4)C1=C[C@H](COCc1ccccc1)O[C@@H]2C ?
TCR CD3 inh: inactive

How did CCN(CC(=O)Nc1c(F)cccc1F)C(=O)/C=C/c1ccc2ccccc2n1 do in these assays?
PABP1 MLLE inh: inactive; TCR CD3 inh: 30; BSA TAMRA ctr: inactive; TCR-CD3 conf: 34

How did CCN(Cc1ccccc1)C(=O)Nc1c(Cl)cccc1Cl do in these assays?
TCR CD3 inh: inactive

What do the screens show for `COc1ccc(CN(C)C(=O)c2sccc2-c2ccccc2)c(OC)c1`?
PABP1 MLLE inh: inactive; eIF4H FP inh: inactive; PABP FP inh: inactive; TCR CD3 inh: inactive

How did O=C(/C=C/c1ccccc1)Nc1cccc(C(=O)NCCCCc2ccccc2)c1 do in these assays?
PABP1 MLLE inh: inactive; TCR CD3 inh: 44; BSA TAMRA ctr: inactive; TCR-CD3 conf: inactive

How did COC(=O)C1=C(C)N(Cc2ccccc2C(F)(F)F)C(=NCc2ccc3c(c2)OCO3)NC1c1cccc(F)c1 (stereo not given) do in these assays?
TCR CD3 inh: inactive

What do the screens show for `C[C@@H]1ON(C)[C@H]2C[C@H]3c4[nH]c5c(-c6ccc7c(c6)OCO7)cccc5c4CCN3C(=O)[C@@H]12`?
TCR CD3 inh: inactive

How did Nc1[nH]c(C(=O)c2ccccc2)c(-c2ccccc2Cl)c1C(=O)NCCc1c[nH]c2ccccc12 do in these assays?
TCR CD3 inh: inactive

What do the screens show for `COc1ccc(-c2nn(-c3ccccc3)cc2/C=N/NC(=O)c2cccc(S(=O)(=O)Nc3ccccc3OC)c2)cc1`?
RBBP9 inh: inactive; PABP1 MLLE inh: inactive; eIF4H FP inh: inactive; PABP FP inh: inactive; TCR CD3 inh: 41; BSA TAMRA ctr: 32; TCR-CD3 conf: 46

How did OC(c1ccccc1)(c1ccccc1)C1CCN(CCCOc2ccc(-c3ccncc3)cc2)CC1 do in these assays?
TCR CD3 inh: inactive

Results for O=C1NC[C@H](Cc2ccc(O)cc2)N(CCc2cccc(F)c2)C1=O ?
TCR CD3 inh: 64.0; BSA TAMRA ctr: inactive; TCR-CD3 conf: inactive

How did O=C(NCCCl)NNC(=O)c1cc2ccccc2cc1O do in these assays?
RBBP9 inh: inactive; PABP1 MLLE inh: inactive; eIF4H FP inh: inactive; PABP FP inh: inactive; TCR CD3 inh: 19; BSA TAMRA ctr: inactive; TCR-CD3 conf: inactive

What do the screens show for `COC(=O)c1c(C)[nH]c(O)c1C=Nc1ccc(C#N)cc1`?
RBBP9 inh: inactive; PABP1 MLLE inh: inactive; eIF4H FP inh: inactive; PABP FP inh: inactive; TCR CD3 inh: 41; BSA TAMRA ctr: inactive; TCR-CD3 conf: inactive

How did CCCN1CCCCC(NC(=O)c2ccccc2C)C1=O (stereo not given) do in these assays?
TCR CD3 inh: inactive

What do the screens show for `Cc1cccc(/C=N/NC(=O)c2c(-c3ccccc3)noc2C)c1O`?
PABP1 MLLE inh: inactive; eIF4H FP inh: inactive; PABP FP inh: inactive; TCR CD3 inh: 24; BSA TAMRA ctr: inactive; TCR-CD3 conf: inactive

What do the screens show for `CC(=O)Nc1ccc(C(=O)N/N=C/c2cc(Br)cc(Br)c2O)cc1`?
RBBP9 inh: inactive; PABP1 MLLE inh: inactive; eIF4H FP inh: inactive; PABP FP inh: inactive; TCR CD3 inh: 39.6; BSA TAMRA ctr: inactive; TCR-CD3 conf: 41.9

How did CSc1nsc(/C=C/Nc2ccc(O)cc2C)c1C#N do in these assays?
RBBP9 inh: inactive; PABP1 MLLE inh: inactive; eIF4H FP inh: inconclusive; PABP FP inh: inactive; TCR CD3 inh: 27; BSA TAMRA ctr: inactive; TCR-CD3 conf: inactive

What do the screens show for `Cc1cccc(/C=N/NC(=O)c2ccc3c(c2)OCCO3)c1O`?
PABP1 MLLE inh: inactive; eIF4H FP inh: inactive; PABP FP inh: inactive; TCR CD3 inh: 19; BSA TAMRA ctr: inactive; TCR-CD3 conf: inactive

How did NC(=O)c1ncn([C@@H]2O[C@H](C(=O)N3CCCN(Cc4ccccc4F)CC3)[C@@H](O)[C@H]2O)n1 do in these assays?
TCR CD3 inh: inactive

Results for CC1CCCC(C)N1C(=O)c1ccccc1 (stereo not given) ?
TCR CD3 inh: inactive

Results for CCc1cccc(Nc2cc(C)n(-c3cccc(CC)c3)c(=O)c2)c1 ?
TCR CD3 inh: inactive

What do the screens show for `CCn1c(CSc2nnc(-c3ccncc3)n2CCOC)nc2cc(C(=O)O)ccc21`?
RBBP9 inh: inactive; PABP1 MLLE inh: inactive; eIF4H FP inh: inactive; PABP FP inh: inactive; TCR CD3 inh: 32; BSA TAMRA ctr: 160; TCR-CD3 conf: 109

What do the screens show for `CCn1c(CSc2n[nH]c(N)n2)nc2cc(C(=O)O)ccc21`?
RBBP9 inh: inactive; PABP1 MLLE inh: inactive; eIF4H FP inh: inactive; PABP FP inh: inactive; TCR CD3 inh: 94; BSA TAMRA ctr: 137; TCR-CD3 conf: 97

What do the screens show for `CCOP(=O)(OCC)C(NC(=O)Nc1ccc(Cl)cc1)C(=O)N(CC)CC` (stereo not given)?
RBBP9 inh: inactive; PABP1 MLLE inh: inactive; eIF4H FP inh: inactive; PABP FP inh: inactive; TCR CD3 inh: 21.5; BSA TAMRA ctr: inactive; TCR-CD3 conf: inactive

What do the screens show for `Cc1cccc(NC(=O)NNC(=O)c2cc3ccccc3cc2O)c1C`?
RBBP9 inh: inactive; PABP1 MLLE inh: inactive; eIF4H FP inh: inactive; PABP FP inh: inactive; TCR CD3 inh: 24; BSA TAMRA ctr: inactive; TCR-CD3 conf: 20

How did Cc1cccc(/C=N\NC(=O)c2ccc(Cl)cc2)c1O do in these assays?
RBBP9 inh: inactive; PABP1 MLLE inh: inactive; eIF4H FP inh: inactive; PABP FP inh: inactive; TCR CD3 inh: 34; BSA TAMRA ctr: inactive; TCR-CD3 conf: 22

How did Cc1cc(C(F)(F)F)nc(SCc2ccc(C(=O)O)o2)n1 do in these assays?
RBBP9 inh: inactive; PABP1 MLLE inh: inactive; eIF4H FP inh: inactive; PABP FP inh: inactive; TCR CD3 inh: inactive

Source: PubChem BioAssay
